From ChEMBL document CHEMBL3875153, “Design and synthesis of isatin/triazole conjugates that induce apoptosis and inhibit migration of MGC-803 cells” (Eur J Med Chem, 2016)
Calls of active or inactive are those of the source. No cut-off for these calls is given here.

How the values were obtained:
[1] = Cytotoxicity against human MCF7 cells assessed as growth inhibition after 72 hrs by CCK8 assay; format: functional, cell-based
Procedure, shortened: (§1)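 Exponentially growing cells were trypsinized and seeded at 2 × 10^4 cells/mL (100 µL/well). After 24 h, medium was replaced with compound at 0.5–256 µM (twofold steps). Plates were incubated 72 h at 37 °C, 5% CO2, then with CCK-8 for 4 h. A450 was read. Three independent runs; IC50 given as mean and SD.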

[2] = Cytotoxicity against human MGC803 cells assessed as growth inhibition after 72 hrs by CCK8 assay; format: functional, cell-based, MGC-803; procedure, shortened: as §1
[3] = Cytotoxicity against human GES-1 cells assessed as growth inhibition after 72 hrs by CCK8 assay; format: toxicity, cell-based, GES1; conditions: for IC50 at 72 h: human, GES-1 cells; procedure, shortened: as §1
[4] = Cytotoxicity against human TE1 cells assessed as growth inhibition after 72 hrs by CCK8 assay; format: functional, cell-based, TE-1; procedure, shortened: as §1
[5] = Cytotoxicity against human HL-7702 cells assessed as growth inhibition after 72 hrs by CCK8 assay; format: toxicity, cell-based, L02; conditions: for IC50 at 72 h: human, HL-7702 cells; procedure, shortened: as §1
[6] = Cytotoxicity against human SW780 cells assessed as growth inhibition after 72 hrs by CCK8 assay; format: functional, cell-based; procedure, shortened: as §1
MGC-803 [7] = test: Induction of apoptosis in human MGC803 cells assessed as early apoptotic cells at 10 uM after 24 hrs by Annexin-V FITC/propidium iodide staining based flow cytometry (reference value: 0.9 +/- 0.3%); format: functional
MGC-803 [8] = test: Induction of morphological changes in human MGC803 cells assessed as nuclear fragmentation at 5 to 20 uM after 24 hrs by Hoechst 33258 staining based confocal microscopic analysis; format: functional, cell-based
Procedure, shortened: (§2)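 MGC-803 cells grown on glass slides to about 70% confluence, treated 24 h at 0, 5, 10, 20 µM. PBS-washed, stained 20 min in dark with 10 µg/mL Hoechst 33258 containing 0.1% Triton X-100, washed, mounted, imaged by laser scanning confocal microscopy. Cell morphology also viewed by inverted microscope.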

[9] = Cell cycle arrest in human MGC803 cells assessed as accumulation at G0/G1 phase at 20 uM after 24 hrs by propidium iodide staining based flow cytometry (reference value: 54.77%); format: functional; conditions: MGC-803
MGC-803 [10] = test: Induction of ROS generation in human MGC803 cells at 20 uM after 24 hrs by DCFH-DA staining based flow cytometry (reference value: 2.84%); format: functional
Procedure, shortened: (§3)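 MGC-803 cells exposed to 0, 5, 10, 20 µM for 24 h, collected, then loaded with DCFH-DA (10 µM) for 30 min at 37 °C. Washed three times in serum-free medium; DCF green fluorescence quantified by flow cytometry as percent fluorescent cells.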

MGC-803 [11] = test: Induction of apoptosis in human MGC803 cells assessed as late apoptotic cells at 20 uM after 24 hrs by Annexin-V FITC/propidium iodide staining based flow cytometry (reference value: 0.4 +/- 0.5%); format: functional
MGC-803 [12] = test: Induction of ROS generation in human MGC803 cells after 24 hrs by DCFH-DA staining based flow cytometry; format: functional, cell-based; procedure, shortened: as §3
[13] = Cell cycle arrest in human MGC803 cells assessed as accumulation at S phase at 5 uM after 24 hrs by propidium iodide staining based flow cytometry (reference value: 21.32%); format: functional; conditions: MGC-803
MGC-803 [14] = test: Induction of apoptosis in human MGC803 cells assessed as inhibition of Bcl2 protein expression at 5 to 20 uM after 24 hrs by Western blot method; format: functional, cell-based
Procedure, shortened: (§4)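 Cells given 0, 5, 10, 20 µM for 24 h, lysed 30 min in RIPA buffer (50 mM Tris-HCl pH 7.5, 150 mM NaCl, detergents) with protease inhibitors. Cleared lysate protein measured by BCA, resolved by SDS-PAGE, moved to nitrocellulose. Membranes blocked in 5% milk, probed with primary antibodies overnight at 4 °C, then secondary (1:5000) 2 h. ECL detection.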

[15] = Cell cycle arrest in human MGC803 cells assessed as accumulation at G2/M phase at 10 uM after 24 hrs by propidium iodide staining based flow cytometry (reference value: 20.66%); format: functional; conditions: MGC-803
MGC-803 [16] = test: Induction of apoptosis in human MGC803 cells assessed as early apoptotic cells at 5 uM after 24 hrs by Annexin-V FITC/propidium iodide staining based flow cytometry (reference value: 0.9 +/- 0.3%); format: functional
MGC-803 [17] = test: Induction of apoptosis in human MGC803 cells assessed as late apoptotic cells at 5 uM after 24 hrs by Annexin-V FITC/propidium iodide staining based flow cytometry (reference value: 0.4 +/- 0.5%); format: functional
MGC-803 [18] = test: Induction of ROS generation in human MGC803 cells at 10 uM after 24 hrs by DCFH-DA staining based flow cytometry (reference value: 2.84%); format: functional; procedure, shortened: as §3
[19] = Cell cycle arrest in human MGC803 cells assessed as accumulation at G2/M phase after 24 hrs by propidium iodide staining based flow cytometry; format: functional; conditions: MGC-803
MGC-803 [20] = test: Anti-migratory activity against human MGC803 cells after 24 hrs by Hoechst 33258 staining based transwell assay; format: functional, cell-based
Procedure, shortened: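 MGC-803 cells, 10,000 per upper chamber in 100 µL medium with 1% FBS plus compound (0, 2, 4, 8 µM). Lower chamber held medium with 20% FBS as chemoattractant. After 24 h, chambers PBS-washed, cells stained with Hoechst 33258 (10 µg/mL), migrated cells counted by high content screening.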

MGC-803 [21] = test: Induction of apoptosis in human MGC803 cells assessed as increase in caspase-6 protein expression at 5 to 20 uM after 24 hrs by Western blot method; format: functional, cell-based; procedure, shortened: as §4
MGC-803 [22] = test: Induction of morphological changes in human MGC803 cells assessed as cell rounding up at 5 to 20 uM after 24 hrs by Hoechst 33258 staining based confocal microscopic analysis; format: functional; procedure, shortened: as §2
MGC-803 [23] = test: Induction of ROS generation in human MGC803 cells at 5 uM after 24 hrs by DCFH-DA staining based flow cytometry (reference value: 2.84%); format: functional; procedure, shortened: as §3
MGC-803 [24] = test: Induction of apoptosis in human MGC803 cells assessed as activation of Bax protein expression at 5 to 20 uM after 24 hrs by Western blot method; format: functional, cell-based; procedure, shortened: as §4
[25] = Cell cycle arrest in human MGC803 cells assessed as accumulation at S phase at 10 uM after 24 hrs by propidium iodide staining based flow cytometry (reference value: 21.32%); format: functional; conditions: MGC-803
MGC-803 [26] = test: Induction of apoptosis in human MGC803 cells after 24 hrs by Annexin-V FITC/propidium iodide staining based flow cytometry; format: functional, cell-based
MGC-803 [27] = test: Inhibition of LSD1 expression in human MGC803 cells after 24 hrs by Western blot method; format: functional, cell-based; procedure, shortened: as §4
MGC-803 [28] = test: Induction of apoptosis in human MGC803 cells assessed as increase in PARP cleavage at 5 to 20 uM after 24 hrs by Western blot method; format: functional, cell-based; procedure, shortened: as §4
MGC-803 [29] = test: Induction of apoptosis in human MGC803 cells assessed as increase in caspase-9 cleavage at 5 to 20 uM after 24 hrs by Western blot method; format: functional, cell-based; procedure, shortened: as §4
MGC-803 [30] = test: Induction of morphological changes in human MGC803 cells assessed as cell debris at 5 to 20 uM after 24 hrs by Hoechst 33258 staining based confocal microscopic analysis; format: functional; procedure, shortened: as §2
MGC-803 [31] = test: Induction of apoptosis in human MGC803 cells assessed as late apoptotic cells at 10 uM after 24 hrs by Annexin-V FITC/propidium iodide staining based flow cytometry (reference value: 0.4 +/- 0.5%); format: functional
MGC-803 [32] = test: Induction of apoptosis in human MGC803 cells assessed as increase in caspase-7 protein expression at 5 to 20 uM after 24 hrs by Western blot method; format: functional, cell-based; procedure, shortened: as §4
MGC-803 [33] = test: Induction of morphological changes in human MGC803 cells assessed as nuclear condensation at 5 to 20 uM after 24 hrs by Hoechst 33258 staining based confocal microscopic analysis; format: functional, cell-based; procedure, shortened: as §2
MGC-803 [34] = test: Induction of apoptosis in human MGC803 cells assessed as early apoptotic cells at 20 uM after 24 hrs by Annexin-V FITC/propidium iodide staining based flow cytometry (reference value: 0.9 +/- 0.3%); format: functional
MGC-803 [35] = test: Induction of morphological changes in human MGC803 cells assessed as chromatin condensation at 5 to 20 uM after 24 hrs by Hoechst 33258 staining based confocal microscopic analysis; format: functional, cell-based; procedure, shortened: as §2
[36] = Cell cycle arrest in human MGC803 cells assessed as accumulation at G0/G1 phase at 5 uM after 24 hrs by propidium iodide staining based flow cytometry (reference value: 54.77%); format: functional; conditions: MGC-803
[37] = Cell cycle arrest in human MGC803 cells assessed as accumulation at S phase at 20 uM after 24 hrs by propidium iodide staining based flow cytometry (reference value: 21.32%); format: functional; conditions: MGC-803
MGC-803 [38] = test: Induction of apoptosis in human MGC803 cells assessed as increase in caspase-3 protein expression at 5 to 20 uM after 24 hrs by Western blot method; format: functional, cell-based; procedure, shortened: as §4
MGC-803 [39] = test: Induction of apoptosis in human MGC803 cells assessed as increase in caspase-8 cleavage at 5 to 20 uM after 24 hrs by Western blot method; format: functional, cell-based; procedure, shortened: as §4
[40] = Cell cycle arrest in human MGC803 cells assessed as accumulation at G0/G1 phase at 10 uM after 24 hrs by propidium iodide staining based flow cytometry (reference value: 54.77%); format: functional; conditions: MGC-803
[41] = Cell cycle arrest in human MGC803 cells assessed as accumulation at G2/M phase at 20 uM after 24 hrs by propidium iodide staining based flow cytometry (reference value: 20.66%); format: functional; conditions: MGC-803
MGC-803 [42] = test: Induction of apoptosis in human MGC803 cells assessed as inhibition of Mcl1 protein expression at 5 to 20 uM after 24 hrs by Western blot method; format: functional, cell-based; procedure, shortened: as §4
[43] = Cell cycle arrest in human MGC803 cells assessed as accumulation at G2/M phase at 5 uM after 24 hrs by propidium iodide staining based flow cytometry (reference value: 20.66%); format: functional; conditions: MGC-803
[44] = Homo sapiens, MCF7, 72 h, read-out: IC50
[45] = Homo sapiens, MGC-803, 72 h, read-out: IC50
[46] = Homo sapiens, TE-1, 72 h, read-out: IC50
[47] = Homo sapiens, SW780, 72 h, read-out: IC50

O=C1C(=O)N(Cc2cn(CC(=O)N3CCNCC3)nn2)c2c(Cl)ccc(Cl)c21
IC50 ([1]; mcf7): Nd(Insoluble)
IC50 ([2]; mgc-803): Nd(Insoluble)
IC50 ([3]; ges1): Nd(Insoluble)
IC50 ([4]; te-1): Nd(Insoluble)
IC50 ([5]; l02): Nd(Insoluble)
IC50 ([6]; sw780): Nd(Insoluble)

O=C1C(=O)N(Cc2cn(CC(=O)N3CCCC3)nn2)c2c(Cl)ccc(Cl)c21
IC50 [1, 44]: 62.4 µM
IC50 [2, 45]: 14.8 µM
IC50 at 72 h [3]: 88.7 µM
IC50 [4, 46]: 51.6 µM
IC50 at 72 h [5]: > 128 µM
IC50 [6, 47]: 48.2 µM

O=C1C(=O)N(Cc2cn(CC(=O)N3CCOCC3)nn2)c2c(Cl)ccc(Cl)c21
IC50 [1, 44]: 146 µM
IC50 [2, 45]: 51.7 µM
IC50 at 72 h [3]: > 128 µM
IC50 [4, 46]: 119 µM
IC50 at 72 h [5]: > 128 µM
IC50 [6, 47]: 113 µM

O=C(Cn1cc(CN2C(=O)C(=O)c3c(Cl)ccc(Cl)c32)nn1)OC1CCCCC1
Activity (MGC-803 [7]): 10.3%
IC50 [1, 44]: 18.9 µM
Activity (MGC-803 [8]): Active
Activity [9]: 34.8%
Activity (MGC-803 [10]): 19.3%
Activity (MGC-803 [11]): 4.5%
Activity (MGC-803 [12]): Dose-dependent effect
Activity [13]: 21.5%
inhibition (MGC-803 [14]): Active
Activity [15]: 28.7%
IC50 [2, 45]: 9.78 µM
Activity (MGC-803 [16]): 7.8%
Activity (MGC-803 [17]): 5%
Activity (MGC-803 [18]): 10.3%
Activity [19]: Dose-dependent effect
Activity (MGC-803 [20]): Dose-dependent effect
Activity (MGC-803 [21]): Active
IC50 at 72 h [3]: 36 µM
Activity (MGC-803 [22]): Active
Activity (MGC-803 [23]): 6.04%
Activity (MGC-803 [24]): Active
Activity [25]: 24%
Activity (MGC-803 [26]): Dose-dependent effect
inhibition (MGC-803 [27]): Dose-dependent effect
Activity (MGC-803 [28]): Active
IC50 [4, 46]: 14.2 µM
Activity (MGC-803 [29]): Active
IC50 at 72 h [5]: 40.3 µM
Activity (MGC-803 [30]): Active
Activity (MGC-803 [31]): 5.7%
Activity (MGC-803 [32]): Active
Activity (MGC-803 [33]): Active
IC50 [6, 47]: 25.2 µM
Activity (MGC-803 [34]): 18%
Activity (MGC-803 [35]): Active
Activity [36]: 48.7%
Activity [37]: 23.5%
Activity (MGC-803 [38]): Active
Activity (MGC-803 [39]): Active
Activity [40]: 40.3%
Activity [41]: 32.3%
inhibition (MGC-803 [42]): Active
Activity [43]: 24.1%
